ChEMBL document CHEMBL1126969, “Antipsoriatic anthrones with modulated redox properties. 1. Novel 10-substituted 1,8-dihydroxy-9(10H)-anthracenones as inhibitors of 5-lipoxygenase” (J Med Chem, 1993)

What was measured:
[1] = Reducing activity against 2,2-diphenyl-1-picrylhydrazyl; format: ADME
[2] = target: T1, Arachidonate 5-lipoxygenase (Bos taurus, UniProt Q9BEG3); assay: Inhibitory activity against 5-lipoxygenase (inhibition of 5-HETE and LTB4 biosynthesis) in bovine polymorphonuclear leukocytes (PMNL).; format: cell-based
T1 sequence (Q9BEG3 whole entry): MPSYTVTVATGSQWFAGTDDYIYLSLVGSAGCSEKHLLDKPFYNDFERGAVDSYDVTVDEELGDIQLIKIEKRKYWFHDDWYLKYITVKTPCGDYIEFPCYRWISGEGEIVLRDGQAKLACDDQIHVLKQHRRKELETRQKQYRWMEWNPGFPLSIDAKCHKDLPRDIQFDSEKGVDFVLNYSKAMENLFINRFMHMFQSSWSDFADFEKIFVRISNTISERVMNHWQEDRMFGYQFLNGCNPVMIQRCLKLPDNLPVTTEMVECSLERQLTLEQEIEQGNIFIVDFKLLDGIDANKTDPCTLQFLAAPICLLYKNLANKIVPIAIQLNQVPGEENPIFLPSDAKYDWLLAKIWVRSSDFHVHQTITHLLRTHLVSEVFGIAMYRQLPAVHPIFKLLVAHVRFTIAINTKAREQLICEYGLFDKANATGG

[3] = Deoxyribose-damaging property as a measure of hydroxyl-radical formation (uM test compound)
[4] = target: T2, Arachidonate 5-lipoxygenase (Bos taurus) (UniProt Q9BEG3); assay: Inhibitory activity against 5-lipoxygenase (inhibition of 5-HETE and LTB4 biosynthesis) in bovine polymorphonuclear leukocytes (PMNL) at 30 uM; format: cell-based
T2 sequence (whole entry): T1 sequence (Q9BEG3 whole entry)
In short: (§1)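 Bovine PMNL from EDTA blood, platelets removed, 1×10^7 cells/mL in PBS pH 7.4. Compound (DMSO, 0.4% final) preincubated 15 min at 37 °C, then stimulated with CaCl2 2 mM and A23187 20 μM for 10 min. Stopped with methanol/acetonitrile containing NDGA and PGB2 marker. LTB4 (280 nm) and 5-HETE (232 nm) quantified by RP-HPLC against internal and external standards.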

[5] = (§2) Deoxyribose-damaging property as a measure of hydroxyl-radical formation (uM of malondialdehyde/mmol of deoxyribose released by 75 uM test compound)
In short: (§3)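 2-Deoxy-D-ribose (2 mM) with FeCl3 (0.1 mM) in 30 mM KH2PO4-KOH buffer pH 7.4, compound at 75 μM final (acetonitrile vehicle, fresh stocks), 2 h at 37 °C. TBA/trichloroacetic acid added, heated 100 °C 15 min, acidified, extracted into butanol, A532 read. Calibrated against malondialdehyde standard; expressed as μmol MDA/mmol deoxyribose.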

[6] = Reducing activity against 2,2-diphenyl-1-picrylhydrazyl with an equimolar amount of the test compound; c = Not reactive; format: ADME
[7] = as §2; format: ADME; in short: as §3
[8] = target: T2, Arachidonate 5-lipoxygenase (Bos taurus); assay: Inhibitory activity against 5-lipoxygenase (inhibition of 5-HETE and LTB4 biosynthesis) in bovine polymorphonuclear leukocytes (PMNL); format: cell-based; conditions: concentration not given here; in short: as §1

Work on `COc1cccc(/C=C/C(=O)C2c3cccc(O)c3C(=O)c3c(O)cccc32)c1` yielded a kDPPH [1] greater than 100 M⁻¹ s⁻¹ and an IC50 [2] of 3000 nM.
Compound `Cc1ccc(C=C2c3cccc(O)c3C(=O)c3c(O)cccc32)cc1` has a kDPPH [1] of less than 1 M⁻¹ s⁻¹, a Deoxyribose degradation (uM of MDA mM-1) [3] of less than 0.15 and an inhibition [4] of 23%.
Compound `N#Cc1ccc(C=C2c3cccc(O)c3C(=O)c3c(O)cccc32)cc1` has a kDPPH [1] of less than 1 M⁻¹ s⁻¹, a Deoxyribose degradation (uM of MDA mM-1) [3] of less than 0.15 and an inhibition [4] of 34%.
In the case of `CC(C)(C)c1cc(CC(=O)C2c3cccc(O)c3C(=O)c3c(O)cccc32)cc(C(C)(C)C)c1O`, the kDPPH [1] is reported as greater than 100 M⁻¹ s⁻¹ and the Deoxyribose degradation (uM of MDA mM-1) [3] is reported as less than 0.2.
With `COc1ccc(CC(=O)C2c3cccc(O)c3C(=O)c3c(O)cccc32)cc1` the kDPPH [1] was 15.1 M⁻¹ s⁻¹, the IC50 [2] was 500 nM and the Deoxyribose degradation (uM of MDA mM-1) [3] was less than 0.2.
In the case of `O=C1c2c(O)cccc2C(=CCc2ccccc2)c2cccc(O)c21`, the kDPPH [1] is reported as less than 1 M⁻¹ s⁻¹, the Deoxyribose degradation (uM of MDA mM-1) [3] is reported as less than 0.15 and the inhibition [4] is reported as 30%.
Work on `O=C1c2c(O)cccc2C(C(=O)Cc2ccccc2)c2cccc(O)c21` yielded a kDPPH [1] of 16.4 M⁻¹ s⁻¹ and a Deoxyribose degradation (uM of MDA mM-1) [3] of less than 0.2.
Compound `CCCC(=O)C1c2cccc(O)c2C(=O)c2c(O)cccc21` [BUTANTRONE] has a kDPPH [1] of 7 M⁻¹ s⁻¹, an IC50 [2] of 33000 nM and a Deoxyribose degradation (uM of MDA mM-1) [3] of 0.24.
With `COc1c(OC)c(OC(C)=O)c2cc(Cl)ccc2c1OC(C)=O` [LONAPALENE] the Deoxyribose degradation (uM of MDA mM-1) [5] was less than 0.15 and the kDPPH [6] was “Not Active”.
`O=C1c2c(O)cccc2C(=CCCc2ccccc2)c2cccc(O)c21` showed a kDPPH [1] of less than 1 M⁻¹ s⁻¹ and a Deoxyribose degradation (uM of MDA mM-1) [3] of less than 0.15.
Work on `O=C1c2c(O)cccc2C(=CCCCCc2ccccc2)c2cccc(O)c21` yielded a kDPPH [1] of less than 1 M⁻¹ s⁻¹, a Deoxyribose degradation (uM of MDA mM-1) [3] of less than 0.15 and an inhibition [4] of 0%.
With `O=C1c2c(O)cccc2C(C(=O)/C=C/c2ccccc2)c2cccc(O)c21` the Deoxyribose degradation (uM of MDA mM-1) [5] was 1.66 and the kDPPH [1] was greater than 100 M⁻¹ s⁻¹.
With `COc1cc(C=C2c3cccc(O)c3C(=O)c3c(O)cccc32)cc(OC)c1OC` the kDPPH [1] was less than 1 M⁻¹ s⁻¹, the Deoxyribose degradation (uM of MDA mM-1) [3] was less than 0.15 and the inhibition [4] was 10%.
With `O=C1c2c(O)cccc2C(C(=O)CCc2ccc(OCc3ccccc3)cc2)c2cccc(O)c21` the kDPPH [1] was 8.8 M⁻¹ s⁻¹, the IC50 [2] was 2000 nM and the Deoxyribose degradation (uM of MDA mM-1) [3] was less than 0.2.
Work on `O=C1c2c(O)cccc2C(=Cc2ccc(O)cc2)c2cccc(O)c21` yielded a kDPPH [1] greater than 100 M⁻¹ s⁻¹, an IC50 [2] of 4000 nM and a Deoxyribose degradation (uM of MDA mM-1) [3] of less than 0.15.
For `O=C1c2c(O)cccc2C(C(=O)CCCCc2ccccc2)c2cccc(O)c21`, the kDPPH [1] was 10.1 M⁻¹ s⁻¹, the IC50 [2] was 2000 nM and the Deoxyribose degradation (uM of MDA mM-1) [3] was less than 0.2.
Compound `O=C1c2c(O)cccc2C(C(=O)Cc2ccc(OCc3ccccc3)c(OCc3ccccc3)c2)c2cccc(O)c21` has a kDPPH [1] of 15 M⁻¹ s⁻¹, a Deoxyribose degradation (uM of MDA mM-1) [3] of less than 0.2 and an inhibition [4] of 34%.
Work on `O=C1c2c(O)cccc2C(C(=O)Cc2ccc(O)cc2)c2cccc(O)c21` yielded a kDPPH [1] of 14.7 M⁻¹ s⁻¹ and a Deoxyribose degradation (uM of MDA mM-1) [3] of 0.36.
Compound `O=C1c2c(O)cccc2C(=Cc2ccccc2)c2cccc(O)c21` has a kDPPH [1] of less than 1 M⁻¹ s⁻¹, a Deoxyribose degradation (uM of MDA mM-1) [3] of less than 0.15 and an inhibition [4] of 34%.
With `O=C1c2c(O)cccc2C(C(=O)Cc2ccc(OCc3ccccc3)cc2)c2cccc(O)c21` the kDPPH [1] was 13.3 M⁻¹ s⁻¹, the IC50 [2] was 600 nM and the Deoxyribose degradation (uM of MDA mM-1) [3] was less than 0.2.
`O=C1c2c(O)cccc2C(C(=O)CCc2ccccc2)c2cccc(O)c21` showed a kDPPH [1] of 10.3 M⁻¹ s⁻¹ and a Deoxyribose degradation (uM of MDA mM-1) [3] of less than 0.2.
For `O=C1c2c(O)cccc2C(=Cc2cc(O)c(O)c(O)c2)c2cccc(O)c21`, the kDPPH [1] was greater than 100 M⁻¹ s⁻¹, the IC50 [2] was 400 nM and the Deoxyribose degradation [7] was 6.03 uM of MDA mM-1.
`CC(Cc1ccc(O)c(O)c1)C(C)Cc1ccc(O)c(O)c1` (configuration not stated) [NORDIHYDROGUAIARETIC ACID] showed a Deoxyribose degradation (uM of MDA mM-1) [5] of 0.23 and a kDPPH [1] greater than 100 M⁻¹ s⁻¹.
Work on `COC(=O)c1ccc(C=C2c3cccc(O)c3C(=O)c3c(O)cccc32)cc1` yielded a kDPPH [1] of less than 1 M⁻¹ s⁻¹, a Deoxyribose degradation (uM of MDA mM-1) [3] of less than 0.15 and an inhibition [4] of less than 10%.
With `COc1ccc(CCC=C2c3cccc(O)c3C(=O)c3c(O)cccc32)cc1` the kDPPH [1] was less than 1 M⁻¹ s⁻¹, the Deoxyribose degradation (uM of MDA mM-1) [3] was less than 0.15 and the inhibition [8] was 24%.
Work on `O=C1c2c(O)cccc2C(C(=O)Cc2cc(O)c(O)c(O)c2)c2cccc(O)c21` yielded a Deoxyribose degradation (uM of MDA mM-1) [5] of 2.99 and a kDPPH [1] greater than 100 M⁻¹ s⁻¹.
In the case of `COc1cc(CCC(=O)C2c3cccc(O)c3C(=O)c3c(O)cccc32)cc(OC)c1OC`, the kDPPH [1] is reported as 10.3 M⁻¹ s⁻¹ and the Deoxyribose degradation (uM of MDA mM-1) [3] is reported as less than 0.2.
Work on `O=C1c2c(O)cccc2C(C(=O)/C=C/c2ccc([N+](=O)[O-])cc2)c2cccc(O)c21` yielded a Deoxyribose degradation (uM of MDA mM-1) [5] of 0.88, a kDPPH [1] greater than 100 M⁻¹ s⁻¹ and an IC50 [2] of 6000 nM.
For `O=C1c2c(O)cccc2Cc2cccc(O)c21` [ANTHRALIN], the kDPPH [1] was 24.2 M⁻¹ s⁻¹.
`O=C1c2c(O)cccc2C(=Cc2ccc([N+](=O)[O-])cc2)c2cccc(O)c21` gave a kDPPH [1] of less than 1 M⁻¹ s⁻¹, an IC50 [2] of 2000 nM and a Deoxyribose degradation (uM of MDA mM-1) [3] of less than 0.15.
`O=C1c2c(O)cccc2C(C(=O)Cc2cc(OCc3ccccc3)c(OCc3ccccc3)c(OCc3ccccc3)c2)c2cccc(O)c21` gave a Deoxyribose degradation (uM of MDA mM-1) [5] of less than 0.2 and a kDPPH [1] of 15.3 M⁻¹ s⁻¹.
With `O=C1c2c(O)cccc2C(C(=O)CCCc2ccccc2)c2cccc(O)c21` the kDPPH [1] was 10.1 M⁻¹ s⁻¹, the IC50 [2] was 300 nM and the Deoxyribose degradation (uM of MDA mM-1) [3] was less than 0.2.
Compound `O=C(O)c1ccc(C=C2c3cccc(O)c3C(=O)c3c(O)cccc32)cc1` has a kDPPH [1] of less than 1 M⁻¹ s⁻¹, a Deoxyribose degradation (uM of MDA mM-1) [3] of less than 0.15 and an inhibition [4] of less than 10%.
Compound `O=C1c2c(O)cccc2C(=Cc2ccc(C(F)(F)F)cc2)c2cccc(O)c21` has a kDPPH [1] of less than 1 M⁻¹ s⁻¹, a Deoxyribose degradation (uM of MDA mM-1) [3] of less than 0.15 and an inhibition [4] of 33%.
Compound `COc1ccc(C=C2c3cccc(O)c3C(=O)c3c(O)cccc32)cc1` has a kDPPH [1] of less than 1 M⁻¹ s⁻¹, a Deoxyribose degradation (uM of MDA mM-1) [3] of less than 0.15 and an inhibition [4] of less than 10%.
`O=C1c2c(O)cccc2C(C(=O)Cc2ccc([N+](=O)[O-])cc2)c2cccc(O)c21` showed a kDPPH [1] of 63.7 M⁻¹ s⁻¹ and a Deoxyribose degradation (uM of MDA mM-1) [3] of less than 0.2.
In the case of `O=C1c2c(O)cccc2C(C(=O)CCc2ccc(O)cc2)c2cccc(O)c21`, the kDPPH [1] is reported as 7.8 M⁻¹ s⁻¹, the IC50 [2] is reported as 1000 nM and the Deoxyribose degradation (uM of MDA mM-1) [3] is reported as 2.5.
`O=C1c2c(O)cccc2C(=Cc2ccc(O)c(O)c2)c2cccc(O)c21` gave a Deoxyribose degradation (uM of MDA mM-1) [5] of 0.44, a kDPPH [1] greater than 100 M⁻¹ s⁻¹ and an IC50 [2] of 500 nM.
`COc1ccc(CCC(=O)C2c3cccc(O)c3C(=O)c3c(O)cccc32)cc1` gave a kDPPH [1] of 7.4 M⁻¹ s⁻¹, an IC50 [2] of 1000 nM and a Deoxyribose degradation (uM of MDA mM-1) [3] of 1.4.
`COc1ccc(CCC(=O)C2c3cccc(O)c3C(=O)c3c(O)cccc32)cc1OC` showed a kDPPH [1] of 8.7 M⁻¹ s⁻¹, an IC50 [2] of 17000 nM and a Deoxyribose degradation (uM of MDA mM-1) [3] of less than 0.2.
Compound `O=C1c2c(O)cccc2C(C(=O)Cc2ccc(O)c(O)c2)c2cccc(O)c21` has a Deoxyribose degradation (uM of MDA mM-1) [5] of 6.26, a kDPPH [1] greater than 100 M⁻¹ s⁻¹ and an IC50 [2] of 11000 nM.
With `COc1ccc(C=C2c3cccc(O)c3C(=O)c3c(O)cccc32)cc1OC` the kDPPH [1] was less than 1 M⁻¹ s⁻¹, the Deoxyribose degradation (uM of MDA mM-1) [3] was less than 0.15 and the inhibition [4] was less than 10%.
Compound `O=C1c2c(O)cccc2C(=CCCCc2ccccc2)c2cccc(O)c21` has a kDPPH [1] of less than 1 M⁻¹ s⁻¹, a Deoxyribose degradation (uM of MDA mM-1) [3] of less than 0.15 and an inhibition [4] of 21%.
In the case of `CC(=O)Oc1cccc2cc3cccc(OC(C)=O)c3c(OC(C)=O)c12` [TRIACETOXYANTHRENE], the Deoxyribose degradation (uM of MDA mM-1) [5] is reported as less than 0.15, the kDPPH [6] is reported as “Not Active” and the inhibition [4] is reported as 15%.
